Compound activity as filed in PubChem BioAssay.
Hits are enriched below; roughly 1.8% of the tested compounds scored in any of these assays.
M4 antag = CHRM4 antagonism in calcium assay. hit rate 0.73% among 360,000. P08173. CHO-hM4 cells, ACh EC80, Fluo-8 calcium fluorescence. AID 624125. inhibition, % at 3 µM;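 active means inhibition above its plate's cutoff, the mean inhibition of sample wells plus 3 SD, cut at about 27% in these data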;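 further: 0% = acetylcholine EC80 with DMSO and 100% = DMSO without agonist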
Target sequence (P08173 whole entry, looked up): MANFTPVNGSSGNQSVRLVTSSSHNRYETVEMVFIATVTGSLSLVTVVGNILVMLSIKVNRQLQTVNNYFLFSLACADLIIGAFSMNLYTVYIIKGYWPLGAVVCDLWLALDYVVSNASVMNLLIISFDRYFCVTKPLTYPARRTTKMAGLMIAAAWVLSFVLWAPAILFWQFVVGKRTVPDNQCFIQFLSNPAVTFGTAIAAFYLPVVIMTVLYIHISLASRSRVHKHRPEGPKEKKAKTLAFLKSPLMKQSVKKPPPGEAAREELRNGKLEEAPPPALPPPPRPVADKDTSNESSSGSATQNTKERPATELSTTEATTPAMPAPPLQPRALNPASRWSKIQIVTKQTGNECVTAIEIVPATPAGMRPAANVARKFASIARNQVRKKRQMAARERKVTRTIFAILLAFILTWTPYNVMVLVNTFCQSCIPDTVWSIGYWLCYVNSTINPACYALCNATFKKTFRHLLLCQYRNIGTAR
M5 PAM = positive allosteric modulators of human muscarinic M5 receptor | P08912 | CHO-K1 hM5, Fluo-8 calcium, ACh EC20 PAM; 0% = ACh EC20, 100% = ACh EC100 | activation, % at 3 µM | hit rate 0.3% among 360,000 | AID 624038;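 active means activation above the run cutoff, the mean activation of all test compounds plus 3 SD, cut at about 18% in these data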
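Assay system – human M5 receptor in CHO-K1 cells · Read-out – % activation, ACh-normalized · Technique – Fluo-8 calcium fluorescence · Dosing – single-point, 3 µM nominal · Incubation – Fluo-8 loading 80 min at 37 °C plus 30 min room temperature · Repeats – singlicate, one well per test compound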
M4 PAM = potentiates acetylcholine response at human M4 receptor; P08173; CHO-K1 hM4/Gqi5, Fluo-8 calcium fluorescence, ACh EC20; 0% = ACh EC20, 100% = maximal ACh; activation, % at 3 µM; hit rate 0.4% among 360,000;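 active means activation above its plate's cutoff, the mean activation of sample wells plus 3 SD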
CHRM5 agonist = agonists of human muscarinic M5 receptor (CHRM5); P08912; CHO-K1 hM5 cells, Fluo-8 calcium fluorescence; 0% DMSO wells, 100% maximal acetylcholine response; activation, % at 3 µM; hit rate 0.19% among 360,000; AID 624037;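 active means activation above the run's mean over test compounds plus 3 SD, cut at about 23% in these data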;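 further: signal is peak over basal fluorescence ratio across the kinetic read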
M4 ag = agonists of human muscarinic M4 receptor (CHRM4); P08173; CHO-K1 hM4/Gqi5, Fluo-8 calcium fluorescence; vehicle 0%, full acetylcholine response 100%; activation, % at 3 µM; hit rate 0.14% among 360,000; AID 624127;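 active means activation above the run mean over all test wells plus 3 SD, cut at about 32% in these data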;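 further: peak over basal fluorescence ratio per well then scaled between controls; 0% = DMSO wells and 100% = acetylcholine at EC100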
M5 antag = blocks acetylcholine activation of human M5 receptor | P08912 | CHO-hM5 cells, Fluo-8 calcium fluorescence, ACh EC80 | hit rate 0.59% among 360,000 | inhibition, % at 3 µM;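 active means inhibition above a per-plate cutoff, the mean of that plate's test compounds plus 3 SD, cut at about 27% in these data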;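 further: 0% = acetylcholine EC80 with DMSO and 100% = DMSO without agonist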
Starred values were filed as active, the others as inactive.

SMILES	M4 antag	M5 PAM	M4 PAM	CHRM5 agonist	M4 ag	M5 antag
CCC(C)(C)n1nnnc1C(c1ccc(C)cc1)N1CCN(C(=O)c2ccco2)CC1 (centres undefined)	-26	35*	9	-8	3	-10
CCOC(=O)c1ccc(NC(=O)c2ncn3c2C(=O)NC[C@H]3C)cc1	-17	0	11	0	1	1
CCN(CC)CC#CCC(O)(c1ccccc1)C1CCCC1 (centres undefined)	95*	-23	-21	-6	1	95*
O=C(/C=C/c1ccco1)N1CCC(Cc2ccccc2)CC1	0	1	9	-5	0	3
O=C(c1ccccc1)N1CCN=C1SCc1ccc([N+](=O)[O-])cc1	29*	-9	-16	-6	0	4
COc1ccc(/C=C2/SC(=O)N(CC(=O)NCCC(C)C)C2=O)cc1OC	6	1	1	3	0	8
COc1ccc(-c2[nH]c(-c3ccc(C)cc3)nc2SCC(=O)NCc2ccco2)cc1OC	-24	4	21*	-2	0	-9
COc1ccc(CN2CC[C@H]3C=CC[C@@H](C(=O)Nc4ccc(Cl)c(C(F)(F)F)c4)[C@H]3C2=O)cc1OC	-13	-6	-5	-6	4	1
COc1cccc(NC(=O)Cn2nc(Cc3cccnc3)c3ccccc3c2=O)c1	59*	-9	-13	-1	0	6
O=C(COC(=O)COc1ccc(Br)cc1)NC1CCS(=O)(=O)C1 (centres undefined)	-5	1	3	2	1	4
CCC1CCCCN1CCCNC(=O)c1cn(CC)c2ccc(S(=O)(=O)N3CCc4ccccc4C3)cc2c1=O (centres undefined)	31*	0	-23	-15	-1	5
Cc1cc(C(=O)Nc2ccc(S(=O)(=O)Nc3onc(C)c3C)cc2)c(C)o1	-5	6	6	3	0	-11
C[C@H](CO)N1C[C@H](C)[C@H](CN(C)C(=O)c2ccccc2F)Oc2ncc(Br)cc2C1=O	-13	-4	10	1	0	2
O=C(CCC(=O)N(CC(=O)NC1CCCC1)Cc1ccccc1Cl)Nc1nccs1	-1	-3	1	-2	0	9
Cc1ccc(NS(=O)(=O)c2cc([N+](=O)[O-])ccc2NNC(=S)Nc2cc(C)ccc2C)c(C)c1	13	-19	-11	0	4	37*
CCNc1nc(NC(C)(C)C)nc(N(C#N)CC)n1	61*	3	-33	6	0	-2
c1ccc(C(Cc2nc(-c3ccncc3)no2)c2ccccc2)cc1	18	-16	-11	0	1	31*
CC1CN(S(=O)(=O)c2cc(C(=O)NC(C)c3cccnc3)ccc2Cl)CC(C)O1 (centres undefined)	6	-6	-5	-2	1	15
CCOC(=O)c1[nH]c(CN2CCN(c3ccc(OC)cc3)CC2)c(C(=O)OCC)c1C	13	-1	-5	18	14	-7
Cc1ccc(CN2C(=O)C(F)(F)Oc3ccc(C)cc32)cc1	5	-3	1	-1	-1	5
CCOc1cc(/C=C2\CN(C)C/C(=C\c3ccc(O)c(OCC)c3)C2=O)ccc1O	-8	-4	-2	0	11	3
CN1CCN(C2Cc3ccc(F)cc3Sc3cc(F)c(Cl)cc32)CC1 (centres undefined)	24	-20	-12	-15	10	10
Cc1cn([C@H]2C[C@H](O)[C@@H](COS(=O)(=O)O)O2)c(=O)[nH]c1=O	-3	8	5	-3	7	0
Cc1ccc(S(=O)(=O)N2CCOC2CNC(=O)C(=O)NCC(C)C)cc1 (centres undefined)	-9	13	22*	0	2	-10
Cc1ccc(NC(=O)c2ccc3c(c2)CCN3S(C)(=O)=O)cc1C	0	-1	-5	-3	10	13
c1ccc(CCCNc2ncnc3nc[nH]c23)cc1	-10	-9	-1	9	14	-3
CCC(C#CCN1CCCCC1)(CC)OCCC#N	25	-22	-14	-8	1	24
